Laboratory results from paper PMC5073817 (ACS chemical neuroscience, 2016).
Entries after “also recorded” stand apart in the source; their conditions may differ. Where two headings read alike, the source gives them in different places. Marks after values point to notes of the source that are not given here.

How the values were obtained:
[1] = test system: 6-OHDA lesion models; settings: various 6-OHDA lesion models; cited from earlier work
[2] = test system: unilateral 6-OHDA lesion forelimb asymmetry; test: 6-OHDA lesion-induced forelimb asymmetry; type: in vivo, rats
[3] = target: mGlu4 (Rattus norvegicus, UniProt P31423); test: Glutamate concentration-response curve shift in cells expressing mGlu4 alone; type: cell-based; settings: for fold shift of glutamate CRC / glutamate pEC50 in presence of PAM: mGlu4 alone
[4] = target: mGlu2/4 heteromers (Rattus norvegicus, UniProt P31423); test: CODA-RET assay, mGlu4_L1/mGlu2_L2; type: cell-based; settings: for max response (BRET) in presence of PAM: L-AP4; for potentiation of L-AP4 responses: mGlu4_L1 and mGlu2_L2 coexpressed
Procedure, shortened: (§1)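 HEK-293T cells were PEI-transfected with HA-tagged rat mGlu constructs bearing luciferase fragments, plus Gαi-mVenus, Gβ1 and Gγ2. Plasmid ratios were 4:4:1:1:1 for mGlu4-L1/mGlu4-L2 homomers and 4:8:1:1:1 for mGlu4-L1/mGlu2-L2 heteromers. At 48 h, about 200 000 cells/well in PBS were stimulated 5 min at 37 °C with L-AP4 with or without increasing compound. Coelenterazine H (5 µM) was added, read 2 min later; BRET ratio = 510–540 nm over 485 nm.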

[5] = test system: mGlu2/4; test: Glutamate concentration-response curve shift in cells expressing mGlu2 and mGlu4; type: cell-based, rat; settings: for effect on the glutamate CRC: cells expressing mGlu2 and mGlu4; for fold shift of glutamate CRC / glutamate pEC50 in presence of PAM: mGlu2/4 cells
[6] = test system: mGlu2 coexpressed with mGlu4; settings: cited from earlier work
[7] = target: mGlu4 homomers (Rattus norvegicus, UniProt P31423); test: CODA-RET assay, mGlu4_L1/mGlu4_L2; type: cell-based; settings: for max response (BRET) in presence of PAM: mGlu4_L1/mGlu4_L2, L-AP4; for potentiation of L-AP4 responses: mGlu4 labeled with L1 or L2
Procedure, shortened: as §1

[8] = Plasma and brain exposure time course after 30 mg/kg dose; type: in vivo; settings: rat
[9] = cited from earlier work
[10] = test system: haloperidol-induced catalepsy; test: Haloperidol-induced catalepsy; type: in vivo, Sprague–Dawley rats; settings: oral, catalepsy assessed 30 min after dosing
[11] = target: human mGlu4 (Homo sapiens, UniProt Q14833); test: Gqi5-mediated calcium mobilization assay, human mGlu4/Gqi5/CHO cells; type: cell-based; settings: absence of glutamate
[12] = target: rat mGlu4 (Rattus norvegicus, UniProt P31423); test: GIRK/thallium flux assay, rat mGlu4/HEK/GIRK cells; type: cell-based
Procedure, shortened: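 Polyclonal HEK/GIRK cells stably expressing rat mGlu4 (pIRESpuro3, puromycin-selected) were loaded with 330 nM final FluoZin-2 AM in HBSS/20 mM HEPES pH 7.4 for 1 h at room temperature. Thallium flux was read kinetically at room temperature. EC50 came from four-parameter logistic fits; three determinations in triplicate, mean ± SEM.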

[13] = test system: rotarod motor performance; test: Rotarod test; type: in vivo, rats; settings: doses up to 100 mg/kg p.o., tested 30 min later
Procedure, shortened: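 Rats were pre-trained on the rotarod, then given vehicle or test compound at 10, 30, 56.6 or 100 mg/kg p.o. (10 mL/kg). Motor performance was tested 30 min after dosing.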

[14] = test system: haloperidol-induced catalepsy; settings: 56.6 mg/kg p.o.; previously demonstrated; cited from earlier work
[15] = CODA-RET, labeled mGlu2 and mGlu4 coexpressed

mGlu4, sequence (P31423 33-912): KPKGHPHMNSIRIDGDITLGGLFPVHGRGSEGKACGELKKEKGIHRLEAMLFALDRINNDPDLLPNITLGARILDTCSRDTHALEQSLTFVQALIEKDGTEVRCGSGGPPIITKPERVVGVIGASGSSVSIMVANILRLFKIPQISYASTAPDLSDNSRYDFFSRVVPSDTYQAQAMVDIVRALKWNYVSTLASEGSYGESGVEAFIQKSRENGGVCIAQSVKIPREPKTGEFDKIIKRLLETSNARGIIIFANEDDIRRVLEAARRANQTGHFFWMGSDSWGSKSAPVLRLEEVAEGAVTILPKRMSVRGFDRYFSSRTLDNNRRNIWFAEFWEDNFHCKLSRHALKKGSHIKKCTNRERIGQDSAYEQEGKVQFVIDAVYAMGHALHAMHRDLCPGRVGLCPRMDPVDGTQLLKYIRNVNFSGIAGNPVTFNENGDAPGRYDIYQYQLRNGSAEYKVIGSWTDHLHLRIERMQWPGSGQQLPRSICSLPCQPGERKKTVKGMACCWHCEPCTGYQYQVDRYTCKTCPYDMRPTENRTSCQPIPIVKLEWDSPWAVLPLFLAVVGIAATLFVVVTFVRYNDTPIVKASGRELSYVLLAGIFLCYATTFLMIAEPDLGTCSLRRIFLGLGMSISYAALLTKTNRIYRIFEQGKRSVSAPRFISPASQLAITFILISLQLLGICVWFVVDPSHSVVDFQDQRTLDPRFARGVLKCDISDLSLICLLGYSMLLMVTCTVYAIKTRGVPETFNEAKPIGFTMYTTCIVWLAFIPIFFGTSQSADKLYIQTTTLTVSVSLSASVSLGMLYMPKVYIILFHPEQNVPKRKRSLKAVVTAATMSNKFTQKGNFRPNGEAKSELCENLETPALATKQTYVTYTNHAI
mGlu2/4 heteromers, sequence (P31423 33-912): as above
mGlu2/4 heteromers, sequence (P31421 19-872 partner): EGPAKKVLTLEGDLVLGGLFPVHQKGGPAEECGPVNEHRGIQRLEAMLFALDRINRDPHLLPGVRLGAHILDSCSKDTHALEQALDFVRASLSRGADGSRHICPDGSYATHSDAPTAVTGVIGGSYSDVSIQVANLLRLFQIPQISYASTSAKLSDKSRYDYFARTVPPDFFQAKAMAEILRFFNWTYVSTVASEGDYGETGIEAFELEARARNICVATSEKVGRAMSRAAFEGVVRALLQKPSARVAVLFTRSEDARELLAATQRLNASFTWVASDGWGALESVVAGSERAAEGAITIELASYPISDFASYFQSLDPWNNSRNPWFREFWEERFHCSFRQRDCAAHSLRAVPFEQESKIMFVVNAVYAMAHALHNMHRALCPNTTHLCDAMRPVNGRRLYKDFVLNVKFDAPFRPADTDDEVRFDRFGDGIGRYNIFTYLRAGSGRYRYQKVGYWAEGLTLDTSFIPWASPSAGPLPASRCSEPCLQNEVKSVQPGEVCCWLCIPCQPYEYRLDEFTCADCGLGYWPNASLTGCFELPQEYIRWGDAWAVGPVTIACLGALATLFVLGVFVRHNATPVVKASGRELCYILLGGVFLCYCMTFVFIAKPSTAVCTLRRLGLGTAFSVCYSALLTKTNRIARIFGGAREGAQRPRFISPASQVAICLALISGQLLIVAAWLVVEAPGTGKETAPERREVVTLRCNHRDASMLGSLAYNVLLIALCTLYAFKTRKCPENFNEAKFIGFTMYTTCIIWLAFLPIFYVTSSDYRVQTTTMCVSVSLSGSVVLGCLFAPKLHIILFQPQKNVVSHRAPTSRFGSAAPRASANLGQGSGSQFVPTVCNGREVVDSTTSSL
rat mGlu4, sequence (P31423 33-912): as the sequence (P31423 33-912) above
mGlu4 homomers, sequence (P31423 33-912): as above
mGlu4 homomers, sequence (P31423 33-912): as above
human mGlu4, sequence (Q14833 33-912): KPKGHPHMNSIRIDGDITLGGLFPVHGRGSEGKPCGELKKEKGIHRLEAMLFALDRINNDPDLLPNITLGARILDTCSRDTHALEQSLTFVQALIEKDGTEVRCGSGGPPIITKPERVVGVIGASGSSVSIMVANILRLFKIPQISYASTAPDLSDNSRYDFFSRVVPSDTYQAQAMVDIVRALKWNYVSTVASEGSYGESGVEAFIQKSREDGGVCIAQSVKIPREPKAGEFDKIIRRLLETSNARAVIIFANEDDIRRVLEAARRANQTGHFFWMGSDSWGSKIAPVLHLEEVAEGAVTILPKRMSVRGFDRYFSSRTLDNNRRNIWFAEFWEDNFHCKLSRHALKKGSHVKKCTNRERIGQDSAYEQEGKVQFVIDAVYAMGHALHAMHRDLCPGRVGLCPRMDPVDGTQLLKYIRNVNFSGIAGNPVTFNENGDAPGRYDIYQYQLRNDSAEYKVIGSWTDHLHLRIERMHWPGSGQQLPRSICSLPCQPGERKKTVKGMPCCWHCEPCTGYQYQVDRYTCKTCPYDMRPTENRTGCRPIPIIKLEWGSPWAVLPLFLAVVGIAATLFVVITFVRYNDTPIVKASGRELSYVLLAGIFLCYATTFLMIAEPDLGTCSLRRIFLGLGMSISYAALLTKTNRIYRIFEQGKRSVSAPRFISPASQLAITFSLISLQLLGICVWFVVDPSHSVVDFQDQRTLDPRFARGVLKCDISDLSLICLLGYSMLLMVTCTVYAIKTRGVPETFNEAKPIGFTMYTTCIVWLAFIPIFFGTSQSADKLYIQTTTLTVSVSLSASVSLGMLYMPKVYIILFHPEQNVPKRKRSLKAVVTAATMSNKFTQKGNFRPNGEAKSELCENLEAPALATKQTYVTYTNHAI

Cc1ccnc(Nc2nc(-c3cn[nH]c3)c(C)s2)n1 [ADX88178]
potentiation of the effects of subthreshold doses of L-DOPA [1]: potentiate the effects of subthreshold doses of L-DOPA

N[C@@H](Cc1ccc(O)c(O)c1)C(=O)O [L-DOPA]
reversal of forelimb asymmetry ([2]; 0.75 mg/kg alone): inactive alone | reversal of forelimb asymmetry ([2]; 2.5 mg/kg dose): completely reversed motor deficits

NC(=O)[C@@H]1CCCC[C@@H]1C(=O)Nc1ccc(Cl)c(Cl)c1 [Lu AF21934]
fold shift of glutamate CRC ([3]; PAM concentration −4.5 (log)): 4.2 ± 0.42 | glutamate pEC50 in presence of PAM ([3]; PAM concentration −4.5 (log)): 5.43 ± 0.08 ^b | fold shift of glutamate CRC ([3]; PAM concentration −5 (log)): 3.8 ± 0.21 ^c | glutamate pEC50 in presence of PAM ([3]; PAM concentration −5 (log)): 5.39 ± 0.06 ^b | fold shift of glutamate CRC ([3]; PAM concentration −5.5 (log)): 3.2 ± 0.28 ^c | glutamate pEC50 in presence of PAM ([3]; PAM concentration −5.5 (log)): 5.32 ± 0.07 ^b | fold shift of glutamate CRC ([3]; PAM concentration −6 (log)): 2.1 ± 0.17 | glutamate pEC50 in presence of PAM ([3]; PAM concentration −6 (log)): 5.14 ± 0.07 ^b | fold shift of glutamate CRC ([3]; PAM concentration −6.5 (log)): 1.6 ± 0.09 ^c | glutamate pEC50 in presence of PAM ([3]; PAM concentration −6.5 (log)): 5.00 ± 0.04 ^b | fold shift of glutamate CRC ([3]; PAM concentration −7 (log)): 1.5 ± 0.12 | glutamate pEC50 in presence of PAM ([3]; PAM concentration −7 (log)): 4.99 ± 0.07 ^b | fold shift of glutamate CRC ([3]; PAM concentration −8 (log)): 1.1 ± 0.03 | glutamate pEC50 in presence of PAM ([3]; PAM concentration −8 (log)): 4.85 ± 0.03 | max response (BRET) in presence of PAM [4, 15]: 0.032 ± 0.004 | L-AP4 pEC50 in presence of PAM ([4]; CODA-RET, labeled mGlu2 and mGlu4 coexpressed, mean ± SEM): 7.66 ± 0.11 | potentiation of L-AP4 responses [4]: able to potentiate responses | effect on the glutamate CRC [5]: induced a leftward shift in the glutamate CRC | fold shift of glutamate CRC ([5]; PAM concentration −4.5 (log)): 3.2 ± 0.07 | glutamate pEC50 in presence of PAM ([5]; PAM concentration −4.5 (log)): 6.41 ± 0.08 ^b | fold shift of glutamate CRC ([5]; PAM concentration −5 (log)): 2.8 ± 0.07 ^c | glutamate pEC50 in presence of PAM ([5]; PAM concentration −5 (log)): 6.36 ± 0.08 ^b | fold shift of glutamate CRC ([5]; PAM concentration −5.5 (log)): 2.4 ± 0.13 ^c | glutamate pEC50 in presence of PAM ([5]; PAM concentration −5.5 (log)): 6.29 ± 0.06 ^b | fold shift of glutamate CRC ([5]; PAM concentration −6 (log)): 1.7 ± 0.04 | glutamate pEC50 in presence of PAM ([5]; PAM concentration −6 (log)): 6.13 ± 0.09 ^b | fold shift of glutamate CRC ([5]; PAM concentration −6.5 (log)): 1.2 ± 0.05 ^c | glutamate pEC50 in presence of PAM ([5]; PAM concentration −6.5 (log)): 6.00 ± 0.09 ^b | fold shift of glutamate CRC ([5]; PAM concentration −7 (log)): 1.2 ± 0.07 | glutamate pEC50 in presence of PAM ([5]; PAM concentration −7 (log)): 5.99 ± 0.06 | fold shift of glutamate CRC ([5]; PAM concentration −8 (log)): 1.0 ± 0.07 | glutamate pEC50 in presence of PAM ([5]; PAM concentration −8 (log)): 5.91 ± 0.11 | potentiation when mGlu2 and mGlu4 are coexpressed [6]: induce potentiation regardless of mGlu2 expression | max response (BRET) in presence of PAM ([7]; CODA-RET): 0.050 ± 0.003 | L-AP4 pEC50 in presence of PAM ([7]; CODA-RET, mGlu4_L1/mGlu4_L2, mean ± SEM): 7.70 ± 0.01 | potentiation of L-AP4 responses [7]: able to potentiate responses | potentiation of the effects of subthreshold doses of L-DOPA [1]: potentiate the effects of subthreshold doses of L-DOPA

O=C(Nc1cc(Cl)cc(Cl)c1)[C@H]1CCCC[C@H]1C(=O)O [VU0155041]
potentiation when mGlu2 and mGlu4 are coexpressed [6]: induce potentiation regardless of mGlu2 expression

Fc1ccc(Nc2n[nH]c3cccnc23)cc1Cl [VU0418506, N-(3-chloro-4-fluorophenyl)-1H-pyrazolo[4,3-b]pyridin-3-amine]
time after dosing for which sustained plasma and brain levels were observed [8]: at least 6 h | brain penetration [9]: good brain penetration | potentiation of glutamate response ([3]; cells only expressing mGlu4): induced significant potentiation | glutamate pEC50 in presence of PAM ([3]; PAM concentration −5 (log)): 5.87 ± 0.13 ^b | glutamate pEC50 in presence of PAM ([3]; PAM concentration −5.5 (log)): 6.07 ± 0.21 ^b | glutamate pEC50 in presence of PAM ([3]; PAM concentration −6 (log)): 5.93 ± 0.12 ^b | glutamate pEC50 in presence of PAM ([3]; PAM concentration −6.5 (log)): 5.67 ± 0.14 ^b | glutamate pEC50 in presence of PAM ([3]; PAM concentration −7 (log)): 5.55 ± 0.17 ^b | glutamate pEC50 in presence of PAM ([3]; PAM concentration −8 (log)): 5.08 ± 0.07 | max response (BRET) in presence of PAM [4, 15]: 0.021 ± 0.002 | potentiation of L-AP4 responses [4]: unable to potentiate L-AP4 responses | doses with significant activity in reversing catalepsy [10]: ≥ 3 mg/kg | effect on the glutamate CRC [5]: no effect on the glutamate CRC | glutamate pEC50 in presence of PAM ([5]; PAM concentration −5.5 (log)): 6.02 ± 0.02 | glutamate pEC50 in presence of PAM ([5]; PAM concentration −6.5 (log)): 5.89 ± 0.07 | glutamate pEC50 in presence of PAM ([5]; PAM concentration −7 (log)): 5.87 ± 0.05 | glutamate pEC50 in presence of PAM ([5]; PAM concentration −8 (log)): 5.86 ± 0.08 | direct allosteric agonist activity (compound added alone) [11]: does not exhibit direct allosteric agonist activity; also recorded: does not elicit activity in this assay in the absence of glutamate | max response (BRET) in presence of PAM ([7]; CODA-RET): 0.047 ± 0.0004 | potentiation of L-AP4 responses [7]: able to potentiate responses | EC50 [12]: 0.0466 µM | pEC50 (PAM potency) ([12]; rat mGlu4, GIRK/thallium flux, mean ± SEM): 7.34 ± 0.04 | EC50 ([12]; read-out: EC50 (PAM potency), rat mGlu4, GIRK/thallium flux): 0.046 µM | reversal of forelimb asymmetry ([2]; 3 mg/kg VU0418506 combined with 0.75 mg/kg L-DOPA): statistically significant efficacy | reversal of forelimb asymmetry ([2]; 3 mg/kg alone): inactive alone | reversal of forelimb asymmetry ([2]; 10 mg/kg administered alone, assessed after 30 min): statistically significant reversals of forelimb asymmetry | reversal of forelimb asymmetry ([2]; 30 mg/kg administered alone, assessed after 30 min): statistically significant reversals of forelimb asymmetry | impairment of rotorod performance [13]: did not observe any impairment

Cc1cc(C)n(-c2cc(NC(=O)CN3CCN(C)CC3)nc(-c3ccco3)n2)n1 [compound 23, N-(6-(3,5-dimethyl-1H–pyrazol-1-yl)-2-(furan-2-yl)-pyrimidin-4-yl)-2-(4-methylpiperazin-1-yl)acetamide]
reversal of haloperidol-induced catalepsy (positive control) [14]: robust reversal of haloperidol-induced catalepsy
